According to ChEMBL document CHEMBL5678799 (Biochem J, 2009):
Activity calls are given as the source filed them. The calls are words filed in the database; no cut-off is given here.

Assays:
[1] = target: mTORC1 (Homo sapiens) (UniProt P42345+Q8N122+Q9BVC4); settings: HEK293, dose 30-1000 nM, time 30.0 min
[2] = target: Fibroblast growth factor receptor 1 (Homo sapiens) (UniProt P11362); test: Inhibition of recombinant human N-terminal His6-tagged FGFR1 (400 to 820 residues) expressed in baculovirus infected Sf21 cells assessed as remaining activity at 1 uM using Poly(Glu,Tyr) as substrate incubated for 30 mins in presence of [gamma-33P]ATP by filter binding method relative to control
Sequence of Fibroblast growth factor receptor 1 (Homo sapiens) (P11362 22-822 limits assumed): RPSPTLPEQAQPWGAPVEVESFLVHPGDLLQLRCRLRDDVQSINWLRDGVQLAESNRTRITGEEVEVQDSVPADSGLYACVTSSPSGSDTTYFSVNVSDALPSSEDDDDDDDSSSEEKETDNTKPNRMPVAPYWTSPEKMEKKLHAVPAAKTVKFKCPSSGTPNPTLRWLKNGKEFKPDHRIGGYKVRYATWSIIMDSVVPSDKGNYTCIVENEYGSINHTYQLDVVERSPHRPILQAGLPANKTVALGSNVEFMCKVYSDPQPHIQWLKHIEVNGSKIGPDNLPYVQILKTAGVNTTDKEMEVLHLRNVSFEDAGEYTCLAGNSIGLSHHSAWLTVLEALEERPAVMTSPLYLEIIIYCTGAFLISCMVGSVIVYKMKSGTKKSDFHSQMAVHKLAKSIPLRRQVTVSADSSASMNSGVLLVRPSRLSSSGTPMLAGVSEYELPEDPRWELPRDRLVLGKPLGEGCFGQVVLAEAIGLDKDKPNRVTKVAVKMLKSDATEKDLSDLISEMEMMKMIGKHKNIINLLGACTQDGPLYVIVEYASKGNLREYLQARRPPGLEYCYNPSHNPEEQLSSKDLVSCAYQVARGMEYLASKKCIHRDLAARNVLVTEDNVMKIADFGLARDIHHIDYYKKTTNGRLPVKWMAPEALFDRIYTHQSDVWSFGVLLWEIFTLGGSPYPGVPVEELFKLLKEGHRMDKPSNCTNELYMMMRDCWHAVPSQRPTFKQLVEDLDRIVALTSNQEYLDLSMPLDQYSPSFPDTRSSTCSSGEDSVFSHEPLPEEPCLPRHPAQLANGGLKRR
In short: (§1)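 Panel assays were run for 30 min at 21 °C, within the linear range for time and enzyme. […] Results are percent activity remaining relative to compound-free control, averaged from triplicate ± S.D.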

[3] = species: Homo sapiens; test: Inhibition of choline kinase (unknown origin) assessed as remaining activity at 10 uM using choline as substrate incubated for 30 mins in presence of ATP by Kinase Glo assay relative to control
In short: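 Choline kinase assayed with 1 mM choline, 1 μM ATP in 25 mM glycine/NaOH pH 8.5, 67 mM KCl, 5 mM MgCl2, 1 mM DTT, 30 min at room temperature. Stopped with Kinase-Glo Plus, luminescence read after 10 min. Activity relative to control, triplicate.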

[4] = target: T1, mTORC2 (Homo sapiens) (UniProt P42345+Q6R327+Q9BVC4+Q9BPZ7); settings: HEK293, dose 30-1000 nM, time 30.0 min
[5] = target: T1, mTORC2 (Homo sapiens); settings: HEK293, dose 100-1000 nM, time 12-48 hrs
[6] = target: Dual specificity tyrosine-phosphorylation-regulated kinase 1A (Homo sapiens) (UniProt Q13627); test: Inhibition of recombinant human N-terminal GST-tagged DYRK1A (1 to 502 residues) expressed in Escherichia coli assessed as remaining activity at 10 uM using KKISGRLSPIMTEQ as substrate incubated for 30 mins in presence of [gamma-33P]ATP by filter binding method relative to control
In short: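 Run robotically for 30 min at 21 °C under linear conditions. Compound at 1 or 10 µM. Percentage activity remaining versus control without compound, triplicate mean ± S.D.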

[7] = target: Mitogen-activated protein kinase; ERK1/ERK2 (Homo sapiens) (UniProt P27361+P28482); test: Inhibition of ERK1/2 in serum starved/PMA-stimulated HEK293 cells assessed as reduction in RSK phosphorylation at T573 residues at 1 uM incubated for 30 mins by immunoblot analysis; assay type: cell-based
Sequence of Mitogen-activated protein kinase; ERK1/ERK2 (Homo sapiens) (P27361 whole entry, looked up, the tested form may be a part): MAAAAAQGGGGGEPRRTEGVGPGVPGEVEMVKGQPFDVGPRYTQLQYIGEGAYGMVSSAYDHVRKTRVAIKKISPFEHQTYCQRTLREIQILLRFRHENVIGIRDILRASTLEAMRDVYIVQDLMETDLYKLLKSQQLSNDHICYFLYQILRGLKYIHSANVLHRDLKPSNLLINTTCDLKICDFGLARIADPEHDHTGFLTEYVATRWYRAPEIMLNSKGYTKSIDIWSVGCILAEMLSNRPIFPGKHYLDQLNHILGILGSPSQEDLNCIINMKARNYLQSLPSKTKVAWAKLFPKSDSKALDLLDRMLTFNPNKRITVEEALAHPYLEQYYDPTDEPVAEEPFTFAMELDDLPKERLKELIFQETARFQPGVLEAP
Sequence of Mitogen-activated protein kinase; ERK1/ERK2 (Homo sapiens) (P28482 whole entry, looked up, the tested form may be a part): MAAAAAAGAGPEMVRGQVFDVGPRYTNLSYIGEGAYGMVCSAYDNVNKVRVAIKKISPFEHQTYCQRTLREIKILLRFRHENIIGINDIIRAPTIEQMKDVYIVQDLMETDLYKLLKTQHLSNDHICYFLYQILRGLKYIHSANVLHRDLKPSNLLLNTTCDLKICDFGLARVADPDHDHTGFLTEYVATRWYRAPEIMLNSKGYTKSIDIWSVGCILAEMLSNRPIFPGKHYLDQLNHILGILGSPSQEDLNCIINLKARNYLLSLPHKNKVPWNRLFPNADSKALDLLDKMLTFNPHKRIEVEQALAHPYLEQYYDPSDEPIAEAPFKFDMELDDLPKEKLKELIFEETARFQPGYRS

[8] = target: Tyrosine-protein kinase BTK (Homo sapiens) (UniProt Q06187); test: Inhibition of recombinant human N-terminal His6-tagged BTK (2 to 659 residues) expressed in baculovirus infected Sf21 cells assessed as remaining activity at 10 uM using KVEKIGEGTYGVVYK as substrate incubated for 30 mins in presence of [gamma-33P]ATP by filter binding method relative to control
Sequence of Tyrosine-protein kinase BTK (Homo sapiens) (Q06187 whole entry, the tested form may be a part): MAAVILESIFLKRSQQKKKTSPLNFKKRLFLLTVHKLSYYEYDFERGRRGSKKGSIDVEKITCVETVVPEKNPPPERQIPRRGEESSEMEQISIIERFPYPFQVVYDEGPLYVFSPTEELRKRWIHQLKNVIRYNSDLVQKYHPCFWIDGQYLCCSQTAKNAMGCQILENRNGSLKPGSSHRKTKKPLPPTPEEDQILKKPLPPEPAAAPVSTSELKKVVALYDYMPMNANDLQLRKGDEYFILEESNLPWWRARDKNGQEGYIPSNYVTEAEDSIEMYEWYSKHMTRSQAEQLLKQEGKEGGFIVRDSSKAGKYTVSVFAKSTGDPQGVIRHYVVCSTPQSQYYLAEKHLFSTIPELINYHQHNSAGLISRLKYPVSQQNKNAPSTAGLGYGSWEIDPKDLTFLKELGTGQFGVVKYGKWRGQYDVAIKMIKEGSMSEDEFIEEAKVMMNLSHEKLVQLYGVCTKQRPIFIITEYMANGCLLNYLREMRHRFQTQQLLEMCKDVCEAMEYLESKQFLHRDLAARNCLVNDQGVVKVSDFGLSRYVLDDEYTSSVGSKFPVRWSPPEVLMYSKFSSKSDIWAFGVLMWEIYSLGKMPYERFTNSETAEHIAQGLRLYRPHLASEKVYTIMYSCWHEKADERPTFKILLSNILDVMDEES
In short: (§2)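 Incubation was 30 min at room temperature (21 °C) under conditions linear with time and enzyme amount. Activity is reported as percent of control lacking compound, triplicate mean ± S.D.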

[9] = target: Serine/threonine-protein kinase PAK 5 (Homo sapiens) (UniProt Q9P286); test: Inhibition of recombinant human N-terminal GST-tagged PAK5 (2 to 719 residues) expressed in Escherichia coli assessed as remaining activity at 1 uM using RRRLSFAEPG as substrate incubated for 30 mins in presence of [gamma-33P]ATP by filter binding method relative to control
In short: as §1

[10] = target: Mitogen-activated protein kinase 15 (Homo sapiens) (UniProt Q8TD08); test: Inhibition of recombinant human N-terminal His6-tagged ERK8 (2 to 544 residues) expressed in baculovirus infected Sf21 cells assessed as remaining activity at 10 uM using MBP as substrate incubated for 30 mins in presence of [gamma-33P]ATP by filter binding method relative to control
Sequence of Mitogen-activated protein kinase 15 (Homo sapiens) (Q8TD08 whole entry, the tested form may be a part): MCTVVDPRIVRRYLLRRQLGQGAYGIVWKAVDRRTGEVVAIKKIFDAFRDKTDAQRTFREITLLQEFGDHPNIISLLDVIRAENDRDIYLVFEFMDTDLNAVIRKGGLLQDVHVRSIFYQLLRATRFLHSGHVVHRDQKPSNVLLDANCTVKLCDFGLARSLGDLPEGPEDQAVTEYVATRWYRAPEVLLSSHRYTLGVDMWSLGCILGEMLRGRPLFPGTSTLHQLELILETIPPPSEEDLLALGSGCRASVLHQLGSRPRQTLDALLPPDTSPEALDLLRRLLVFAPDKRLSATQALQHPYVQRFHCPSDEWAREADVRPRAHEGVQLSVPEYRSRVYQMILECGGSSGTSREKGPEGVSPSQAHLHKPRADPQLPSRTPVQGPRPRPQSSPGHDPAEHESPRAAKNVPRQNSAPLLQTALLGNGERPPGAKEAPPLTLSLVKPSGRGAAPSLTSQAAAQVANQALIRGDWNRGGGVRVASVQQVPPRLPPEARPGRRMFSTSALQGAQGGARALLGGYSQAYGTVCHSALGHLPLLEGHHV
In short: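 Radiometric kinase panel run robotically at room temperature (21 °C) for 30 min, linear in time and enzyme. […] Activity is expressed as percent of control without compound, from triplicate determinations ± S.D.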

[11] = target: Tyrosine-protein kinase CSK (Homo sapiens) (UniProt P41240); test: Inhibition of recombinant human N-terminal GST-tagged CSK (1 to 450 residues) expressed in Escherichia coli assessed as remaining activity at 10 uM Cdc2 peptide as substrate incubated for 30 mins in presence of [gamma-33P]ATP by filter binding method relative to control
Sequence of Tyrosine-protein kinase CSK (Homo sapiens) (P41240 2-450 limits assumed): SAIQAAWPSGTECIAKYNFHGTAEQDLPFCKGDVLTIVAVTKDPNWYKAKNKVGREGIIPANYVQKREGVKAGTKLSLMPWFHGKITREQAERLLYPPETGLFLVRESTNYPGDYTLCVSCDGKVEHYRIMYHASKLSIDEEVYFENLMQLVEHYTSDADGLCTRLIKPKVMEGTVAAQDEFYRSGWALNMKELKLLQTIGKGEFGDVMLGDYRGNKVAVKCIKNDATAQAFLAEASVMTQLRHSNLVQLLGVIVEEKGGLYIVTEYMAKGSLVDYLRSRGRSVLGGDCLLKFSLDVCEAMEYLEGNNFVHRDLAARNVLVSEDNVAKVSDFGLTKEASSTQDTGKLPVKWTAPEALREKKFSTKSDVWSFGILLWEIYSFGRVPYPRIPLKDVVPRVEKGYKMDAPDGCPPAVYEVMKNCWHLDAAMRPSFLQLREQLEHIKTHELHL
In short: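 Incubations ran robotically for 30 min at room temperature (21 °C) under linear conditions. Results are percent activity remaining versus controls without compound, as the mean of triplicates ± S.D.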

[12] = target: T1, mTORC2 (Homo sapiens); settings: HEK293, dose 30-1000 nM, time 30.0 min; remark: listed apart in the source
[13] = target: Protein kinase C alpha type (Homo sapiens) (UniProt P17252); test: Inhibition of recombinant human N-terminal His6-tagged PKCalpha (1 to 672 residues) expressed in baculovirus infected Sf21 cells assessed as remaining activity at 10 uM using Histone H1 as substrate incubated for 30 mins in presence of [gamma-33P]ATP by filter binding method relative to control
[14] = system: HEK293; test: Inhibition of PI3K in IGF1-stimulated HEK293 cells assessed as reduction in IGF1-stimulated PtdIns(3,4,5)P3 production at 1 uM pre incubated for 30 mins followed by IGF1-stimulation for 10 mins; assay type: cell-based; settings: Homo sapiens
[15] = target: Mitogen-activated protein kinase 1 (Homo sapiens) (UniProt P28482); test: Inhibition of recombinant human N-terminal GST-tagged ERK2 (2 to 360 residues) expressed in Escherichia coli assessed as remaining activity at 1 uM using MBP as substrate incubated for 30 mins in presence of [gamma-33P]ATP by filter binding method relative to control
Sequence of Mitogen-activated protein kinase 1 (Homo sapiens) (P28482 whole entry, the tested form may be a part): as the sequence (P28482 whole entry, looked up, the tested form may be a part) above
In short: as §2

[16] = target: T1, mTORC2 (Homo sapiens); settings: HEK293, dose 30-1000 nM, time 30.0 min; remark: listed apart in the source
[17] = target: MAP kinase-activated protein kinase 5 (Homo sapiens) (UniProt Q8IW41); test: Inhibition of recombinant human His6-tagged PRAK (1 to 471 residues) expressed in baculovirus infected Sf21 cells assessed as remaining activity at 10 uM using phosphorylase b peptide as substrate incubated for 30 mins in presence of [gamma-33P]ATP by filter binding method relative to control
Sequence of MAP kinase-activated protein kinase 5 (Homo sapiens) (Q8IW41 whole entry, the tested form may be a part): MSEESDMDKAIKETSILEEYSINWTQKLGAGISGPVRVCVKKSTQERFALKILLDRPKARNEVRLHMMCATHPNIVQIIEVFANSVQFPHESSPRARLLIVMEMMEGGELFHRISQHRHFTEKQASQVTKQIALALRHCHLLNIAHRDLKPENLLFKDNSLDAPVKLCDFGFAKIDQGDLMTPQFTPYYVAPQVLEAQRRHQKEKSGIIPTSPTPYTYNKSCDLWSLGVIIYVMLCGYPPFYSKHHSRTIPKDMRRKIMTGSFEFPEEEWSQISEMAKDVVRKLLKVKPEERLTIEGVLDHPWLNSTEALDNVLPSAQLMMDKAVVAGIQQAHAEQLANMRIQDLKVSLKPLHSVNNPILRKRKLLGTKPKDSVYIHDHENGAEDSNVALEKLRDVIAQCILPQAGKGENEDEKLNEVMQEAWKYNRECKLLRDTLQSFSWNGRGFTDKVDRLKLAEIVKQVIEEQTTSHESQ
In short: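 Robotic radiometric panel assay, 30 min at room temperature (21 °C), with 10 mM magnesium acetate. […] Compound at 1 or 10 µM. Residual activity expressed relative to compound-free control; triplicate average ± S.D.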

[18] = target: Mitogen-activated protein kinase 13 (Homo sapiens) (UniProt O15264); test: Inhibition of recombinant human GST-tagged P38delta (1 to 365 residues) expressed in Escherichia coli assessed as remaining activity at 10 uM using MBP as substrate incubated for 30 mins in presence of [gamma-33P]ATP by filter binding method relative to control
In short: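 Kinase panel run robotically at 21 °C for 30 min, linear in time and enzyme. […] Compound tested at 1 or 10 µM. Activity given as percentage of incubations without compound, mean of triplicates ± S.D.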

COc1ccc(-c2ccc3c(N4CCOCC4)nc(N4C[C@@H](C)O[C@@H](C)C4)nc3n2)cc1CO [Ku-0063794]
inhibition [1]: Active | Activity [2]: 102% | Activity [3]: 102% | inhibition [4]: Dose-Dependent Effect | inhibition [5]: Active | Activity [6]: 80% | inhibition [7]: inactive | Activity [8]: 81% | Activity [9]: 101% | Activity [10]: 92% | Activity [11]: 99% | inhibition [12]: Dose-Dependent Effect | Activity [13]: 86% | inhibition [14]: inactive | Activity [15]: 102% | inhibition [16]: Active | Activity [17]: 87% | Activity [18]: 87%
